Columns and labels:
[1] = test system: U-937; assay: Cytotoxicity in human U937 cell line after 72 hours; type: functional; conditions: U-937, 72 h
Summary of the method: (§1)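 Cells held in optimal culture conditions were exposed to test agent at 16 to 1000 µM, or control medium, for the stated time. Viability was scored by trypan blue exclusion. CC50 is the concentration giving 50% toxicity, from three or more experiments (some values are the mean of two).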

[2] = test system: MOLT-3; assay: Induction of apoptosis by the compound in human Molt-3 cell line after 24 hours; type: functional, cell-based; conditions: MOLT-3, 24 h
Summary of the method: (§2)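 Cultures were exposed under optimal conditions to 16–1000 µM compound, or control medium, for the stated time. Cells were stained with acridine orange, and over 600 cells were counted by fluorescence microscopy. AC50 is the concentration giving 50% apoptosis, from three or more experiments (some are the mean of two).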

[3] = test system: U-937; assay: Cytotoxicity in human U937 cell line after 24 hours; type: functional; conditions: U-937, 24 h; summary of the method: as §1
[4] = test system: U-937; assay: Induction of apoptosis by the compound in human U937 cell line after 24 hours; type: functional, cell-based; conditions: U-937, 24 h; summary of the method: as §2
[5] = test system: MOLT-3; assay: Cytotoxicity in human Molt-3 cell line after 48 hours; type: functional; conditions: MOLT-3, 48 h; summary of the method: as §1
[6] = test system: MOLT-3; assay: Cytotoxicity in human Molt-3 cell line after 72 hours; type: functional; conditions: MOLT-3, 72 h; summary of the method: as §1
[7] = test system: MOLT-3; assay: Induction of apoptosis by the compound in human Molt-3 cell line after 72 hours; type: functional, cell-based; conditions: MOLT-3, 72 h; summary of the method: as §2
[8] = test system: U-937; assay: Induction of apoptosis by the compound in human U937 cell line after 72 hours; type: functional, cell-based; conditions: U-937, 72 h; summary of the method: as §2
[9] = test system: HL-60; assay: Cytotoxicity in human HL-60 cell line after 24 hours; type: functional; conditions: HL-60, 24 h; summary of the method: as §1
[10] = test system: U-937; assay: Cytotoxicity in human U937 cell line after 48 hours; type: functional; conditions: U-937, 48 h; summary of the method: as §1
[11] = test system: MOLT-3; assay: Induction of apoptosis by the compound in human Molt-3 cell line after 48 hours; type: functional, cell-based; conditions: MOLT-3, 48 h; summary of the method: as §2
[12] = test system: MOLT-3; assay: Cytotoxicity in human Molt-3 cell line after 24 hours; type: functional; conditions: MOLT-3, 24 h; summary of the method: as §1
[13] = test system: HL-60; assay: Induction of apoptosis by the compound in human HL-60 cell line after 72 hours; type: functional, cell-based; conditions: HL-60, 72 h; summary of the method: as §2
[14] = test system: HL-60; assay: Cytotoxicity in human HL-60 cell line after 48 hours; type: functional; conditions: HL-60, 48 h; summary of the method: as §1
[15] = test system: HL-60; assay: Induction of apoptosis by the compound in human HL-60 cell line after 24 hours; type: functional, cell-based; conditions: HL-60, 24 h; summary of the method: as §2
[16] = test system: HL-60; assay: Cytotoxicity in human HL-60 cell line after 72 hours; type: functional; conditions: HL-60, 72 h; summary of the method: as §1
[17] = test system: U-937; assay: Induction of apoptosis by the compound in human U937 cell line after 48 hours; type: functional, cell-based; conditions: U-937, 48 h; summary of the method: as §2
[18] = test system: HL-60; assay: Induction of apoptosis by the compound in human HL-60 cell line after 48 hours; type: functional, cell-based; conditions: HL-60, 48 h; summary of the method: as §2

SMILES: CCOP(=O)(CC1CC(n2ccc(N)nc2=O)ON1C)OCC (configuration not stated)
- CC50 [1]: > 1000 µM
- AC50 [2]: > 1000 µM
- CC50 [3]: > 1000 µM
- AC50 [4]: > 1000 µM
- CC50 [5]: > 1000 µM
- CC50 [6]: > 1000 µM
- AC50 [7]: > 1000 µM
- AC50 [8]: > 1000 µM
- CC50 [9]: > 1000 µM
- CC50 [10]: > 1000 µM
- AC50 [11]: > 1000 µM
- CC50 [12]: > 1000 µM
- AC50 [13]: > 1000 µM
- CC50 [14]: > 1000 µM
- AC50 [15]: > 1000 µM
- CC50 [16]: > 1000 µM
- AC50 [17]: > 1000 µM
- AC50 [18]: > 1000 µM

SMILES: CCOP(=O)(CC1CC(n2cc(C)c(=O)[nH]c2=O)ON1C)OCC (configuration not stated)
- CC50 [1]: > 1000 µM
- AC50 [2]: > 1000 µM
- CC50 [3]: > 1000 µM
- AC50 [4]: > 1000 µM
- CC50 [5]: > 1000 µM
- CC50 [6]: > 1000 µM
- AC50 [7]: > 1000 µM
- AC50 [8]: > 1000 µM
- CC50 [9]: > 1000 µM
- CC50 [10]: > 1000 µM
- AC50 [11]: > 1000 µM
- CC50 [12]: > 1000 µM
- AC50 [13]: > 1000 µM
- CC50 [14]: > 1000 µM
- AC50 [15]: > 1000 µM
- CC50 [16]: > 1000 µM
- AC50 [17]: > 1000 µM
- AC50 [18]: > 1000 µM

SMILES: CCOP(=O)(CC1CC(n2cc(F)c(=O)[nH]c2=O)ON1C)OCC (configuration not stated)
- AC50 [2]: 457 µM
- CC50 [5]: 197 µM
- CC50 [6]: 141 µM
- AC50 [7]: 170 µM
- CC50 [9]: > 1000 µM
- AC50 [11]: 277 µM
- CC50 [12]: 247 µM
- CC50 [14]: 457 µM
- AC50 [15]: 250 µM
- CC50 [16]: 408 µM
- AC50 [18]: 151 µM
